# Activity calls are given as the source filed them. The rule behind the calls is not given here.
# Legend:
# Mus musculus [1] = assay: Anticonvulsant activity in CF1 mouse assessed as protection against maximal electroshock-induced seizures at 30 mg/kg, ip after 4 hrs; type: functional, organism-based; design: dose 30 mg/kg
# In short: (§1)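 Male CF-1 albino mice (18–25 g), dosed i.p. at 30, 100 or 300 mg/kg in 0.5% methyl cellulose/water or PEG 200 (0.01 ml/g); tested at intervals after dosing; protection = abolition of hind limb tonic extensor component of MES seizure; scored as protected/tested.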
# Mus musculus [2] = assay: Anticonvulsant activity in CF1 mouse assessed as protection against subcutaneous metrazole-induced seizures at 100 mg/kg, ip after 0.5 hrs; type: functional, organism-based; design: dose 100 mg/kg
# Mus musculus [3] = assay: Anticonvulsant activity in CF1 mouse assessed as protection against subcutaneous metrazole-induced seizures at 30 mg/kg, ip after 4 hrs; type: functional, organism-based; design: dose 30 mg/kg
# Mus musculus [4] = assay: Anticonvulsant activity in CF1 mouse assessed as protection against maximal electroshock-induced seizures at 100 mg/kg, ip after 4 hrs; type: functional, organism-based; design: dose 100 mg/kg; in short: as §1
# Mus musculus [5] = assay: Anticonvulsant activity in CF1 mouse assessed as protection against maximal electroshock-induced seizures at 100 mg/kg, ip after 0.5 hrs; type: functional, organism-based; design: dose 100 mg/kg; in short: as §1
# Mus musculus [6] = assay: Anticonvulsant activity in CF1 mouse assessed as protection against maximal electroshock-induced seizures at 30 mg/kg, ip after 0.5 hrs; type: functional, organism-based; design: dose 30 mg/kg; in short: as §1
# Mus musculus [7] = assay: Anticonvulsant activity in CF1 mouse assessed as protection against 6 Hz electric shock-induced seizures at 100 mg/kg, ip after 0.25 hrs; type: functional, organism-based; design: dose 100 mg/kg
# In short: (§2)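 Male CF-1 albino mice (18–25 g), compound suspended in 0.5% methyl cellulose/water or PEG 200, given i.p.; four mice per time point (0.25, 0.5, 1.0, 2.0, 4 h) challenged via corneal electrodes at 6 Hz, 32 mA for 3 s, current eliciting psychomotor seizure in 97% of animals; reported as protected/tested.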
# Mus musculus [8] = assay: Anticonvulsant activity in CF1 mouse assessed as protection against 6 Hz electric shock-induced seizures at 100 mg/kg, ip after 2 hrs; type: functional, organism-based; design: dose 100 mg/kg; in short: as §2
# Mus musculus [9] = assay: Anticonvulsant activity in CF1 mouse assessed as protection against subcutaneous metrazole-induced seizures at 30 mg/kg, ip after 0.5 hrs; type: functional, organism-based; design: dose 30 mg/kg
# Mus musculus [10] = assay: Anticonvulsant activity in CF1 mouse assessed as protection against 6 Hz electric shock-induced seizures at 100 mg/kg, ip after 4 hrs; type: functional, organism-based; design: dose 100 mg/kg; in short: as §2
# Mus musculus [11] = assay: Neurotoxicity in CF1 mouse at 100 mg/kg, ip after 4 hrs by rotarod test; type: toxicity, organism-based; design: dose 100 mg/kg, route intraperitoneal; conditions: in vivo
# In short: (§3)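 Rotorod neurotoxicity in male CF-1 mice (18–25 g) after i.p. compound in 0.5% methyl cellulose/water or PEG 200 at 30, 100 or 300 mg/kg; reported as number showing toxicity/number tested.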
# Mus musculus [12] = assay: Neurotoxicity in CF1 mouse at 100 mg/kg, ip after 0.5 hrs by rotarod test; type: toxicity, organism-based; design: dose 100 mg/kg, route intraperitoneal; conditions: in vivo; in short: as §3
# Mus musculus [13] = assay: Anticonvulsant activity in CF1 mouse assessed as protection against subcutaneous metrazole-induced seizures at 300 mg/kg, ip after 4 hrs; type: functional, organism-based; design: dose 300 mg/kg
# Mus musculus [14] = assay: Anticonvulsant activity in CF1 mouse assessed as protection against subcutaneous metrazole-induced seizures at 100 mg/kg, ip after 4 hrs; type: functional, organism-based; design: dose 100 mg/kg
# Mus musculus [15] = assay: Neurotoxicity in CF1 mouse at 30 mg/kg, ip after 0.5 hrs by rotarod test; type: toxicity, organism-based; design: dose 30 mg/kg, route intraperitoneal; conditions: in vivo; in short: as §3
# Mus musculus [16] = assay: Neurotoxicity in CF1 mouse at 300 mg/kg, ip after 0.5 hrs by rotarod test; type: toxicity, organism-based; design: dose 300 mg/kg, route intraperitoneal; conditions: in vivo; in short: as §3
# Mus musculus [17] = assay: Anticonvulsant activity in CF1 mouse assessed as protection against 6 Hz electric shock-induced seizures at 100 mg/kg, ip after 0.5 hrs; type: functional, organism-based; design: dose 100 mg/kg; in short: as §2
# Mus musculus [18] = assay: Neurotoxicity in CF1 mouse at 30 mg/kg, ip after 4 hrs by rotarod test; type: toxicity, organism-based; design: dose 30 mg/kg, route intraperitoneal; conditions: in vivo; in short: as §3
# Mus musculus [19] = assay: Neurotoxicity in CF1 mouse at 300 mg/kg, ip after 4 hrs by rotarod test; type: toxicity, organism-based; design: dose 300 mg/kg, route intraperitoneal; conditions: in vivo; in short: as §3
# Mus musculus [20] = assay: Anticonvulsant activity in CF1 mouse assessed as protection against maximal electroshock-induced seizures at 300 mg/kg, ip after 0.5 hrs; type: functional, organism-based; design: dose 300 mg/kg; in short: as §1
# Mus musculus [21] = assay: Anticonvulsant activity in CF1 mouse assessed as protection against subcutaneous metrazole-induced seizures at 300 mg/kg, ip after 0.5 hrs; type: functional, organism-based; design: dose 300 mg/kg
# Mus musculus [22] = assay: Anticonvulsant activity in CF1 mouse assessed as protection against 6 Hz electric shock-induced seizures at 100 mg/kg, ip after 1 hr; type: functional, organism-based; design: dose 100 mg/kg; in short: as §2
# Mus musculus [23] = assay: Anticonvulsant activity in CF1 mouse assessed as protection against maximal electroshock-induced seizures at 300 mg/kg, ip after 4 hrs; type: functional, organism-based; design: dose 300 mg/kg; in short: as §1
Compound,Activity (Mus musculus [1]),Activity (Mus musculus [2]),Activity (Mus musculus [3]),Activity (Mus musculus [4]),Activity (Mus musculus [5]),Activity (Mus musculus [6]),Activity (Mus musculus [7]),Activity (Mus musculus [8]),Activity (Mus musculus [9]),Activity (Mus musculus [10]),Activity (Mus musculus [11]),Activity (Mus musculus [13]),Activity (Mus musculus [14]),Activity (Mus musculus [15]),Activity (Mus musculus [16]),Activity (Mus musculus [17]),Activity (Mus musculus [18]),Activity (Mus musculus [19]),Activity (Mus musculus [20]),Activity (Mus musculus [21]),further results
CCCOc1c(C(=O)NN=C2CCCCC2)sc(C(=O)NN=C2CCCCC2)c1OCCC,inactive,inactive,inactive,inactive,inactive,inactive,inactive,inactive,inactive,inactive,Non-toxic,inactive,inactive,Non-toxic,Non-toxic,inactive,Non-toxic,Non-toxic,inactive,inactive,Activity (Mus musculus [12]): Non-toxic; Activity (Mus musculus [22]): inactive
CCCOc1c(C(=O)NN=C(c2ccccc2)c2ccccc2)sc(C(=O)NN=C(c2ccccc2)c2ccccc2)c1OCCC,inactive,inactive,inactive,inactive,inactive,inactive,inactive,inactive,inactive,inactive,Non-toxic,inactive,inactive,Non-toxic,Non-toxic,inactive,Non-toxic,Non-toxic,inactive,inactive,Activity (Mus musculus [23]): inactive; Activity (Mus musculus [22]): inactive
CCCOc1c(C(=O)N/N=C(\c2ccccc2)c2ccc(Br)s2)sc(C(=O)N/N=C(\c2ccccc2)c2ccc(Br)s2)c1OCCC,inactive,inactive,inactive,inactive,inactive,inactive,inactive,inactive,inactive,inactive,Toxic,inactive,inactive,Non-toxic,Toxic,inactive,Non-toxic,Non-toxic,inactive,inactive,Activity (Mus musculus [12]): Toxic; Activity (Mus musculus [23]): inactive; Activity (Mus musculus [22]): inactive
CCCOc1c(C(=O)N/N=C\c2cc(OC)c(OC)c(OC)c2)sc(C(=O)N/N=C/c2cc(OC)c(OC)c(OC)c2)c1OCCC,inactive,–,inactive,inactive,inactive,inactive,inactive,–,inactive,inactive,Non-toxic,inactive,inactive,Non-toxic,Non-toxic,inactive,Non-toxic,Non-toxic,inactive,inactive,Activity (Mus musculus [12]): Non-toxic; Activity (Mus musculus [23]): inactive

# Source: ChEMBL document CHEMBL1154150, “Synthesis and anticonvulsant activity of some new bishydrazones derived from 3,4-dipropyloxythiophene” (Eur J Med Chem, 2009)
